Measurements gathered from unrelated publications.
Protocols differ between the studies behind these lines.
Target: Serine/threonine-protein kinase STK11 (STK11, Homo sapiens, UniProt Q15831)
One construct used (Q15831 1-433): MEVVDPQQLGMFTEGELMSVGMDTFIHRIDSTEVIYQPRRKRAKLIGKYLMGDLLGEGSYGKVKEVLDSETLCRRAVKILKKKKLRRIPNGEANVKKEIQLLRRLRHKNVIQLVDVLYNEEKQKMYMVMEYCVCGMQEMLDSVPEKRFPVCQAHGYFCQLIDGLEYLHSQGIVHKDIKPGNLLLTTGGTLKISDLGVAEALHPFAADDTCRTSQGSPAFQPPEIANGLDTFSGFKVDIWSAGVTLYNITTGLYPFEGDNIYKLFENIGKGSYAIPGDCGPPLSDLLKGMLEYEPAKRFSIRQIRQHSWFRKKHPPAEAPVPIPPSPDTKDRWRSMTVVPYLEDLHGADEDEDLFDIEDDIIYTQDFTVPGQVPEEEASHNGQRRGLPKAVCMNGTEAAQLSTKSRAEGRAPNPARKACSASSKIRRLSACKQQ

SMILES	assay	setting	endpoint	value
CCCS(=O)(=O)Nc1ccc(F)c(C(=O)c2c[nH]c3ncc(-c4ccc(Cl)cc4)cc23)c1F	enzyme activity, inhibitor	1 µM	inhibition	< 10%
Cc1ccc(NC(=O)c2ccc(CN3CCN(C)CC3)cc2)cc1Nc1nc(-c2cccnc2)cs1	cell-free assay	0.5 µM	remaining signal	102%
COc1cc(Nc2cnc(C#N)c(O[C@H](C)CN(C)C)n2)ncc1-c1cnn(C)c1	enzyme activity, inhibitor, radiometric	1 µM	remaining activity	96%
FC(F)(F)c1ccc2c(c1)nc(-c1cccnc1)n2C1CC1	cell-free assay, competition with immobilised ligand	1 µM	remaining binding	100%
CNC(=O)c1cc(Oc2ccc(NC(=O)Nc3ccc(Cl)c(C(F)(F)F)c3)cc2)ccn1	cell-free assay	0.5 µM	remaining signal	104%
CC(C)(O)[C@H]1CC[C@H](Nc2ccc3ncc(-c4cccc(C(F)(F)F)c4)n3n2)CC1	enzyme activity, inhibitor	1 µM	remaining activity	90.5%
CCN(CC)CCNC(=O)c1c(C)[nH]c(/C=C2\C(=O)Nc3ccc(F)cc32)c1C	enzyme activity, inhibitor	0.3 µM	inhibition	-11%
Cc1ccc(NC(=O)c2ccc(C)c(C(F)(F)F)c2)cc1C#Cc1nn(C2CCC(O)CC2)c2ncnc(N)c12 (stereo not shown)	cell-free assay	10 µM	remaining signal	94%
CCN(CC)c1ccc(C2=NNC(=O)CC2C)cc1[N+](=O)[O-] (stereo not shown)	enzyme activity, inhibitor	10 µM	remaining activity	91%
Cc1cc(-n2nc(Cc3cc(F)cc(C(F)(F)F)c3)nc2C)ccc1C(N)=O	cell-free assay, competition with immobilised ligand	1 µM	remaining binding	100%
Cc1sc(C(=O)NC2COC2)cc1-n1cc(NC(=O)Nc2c(F)cccc2Cl)cn1	enzyme activity, inhibitor	10 µM	remaining activity	97.6%
Cc1ccc(C(=O)NCc2ccsc2)cc1C#Cc1cn(C(C)C)c2ncnc(N)c12	enzyme activity, inhibitor	1 µM	activity vs control	94%
Oc1cccc(-c2nc(N3CCOCC3)c3oc4ncccc4c3n2)c1	enzyme activity, inhibitor	10 µM	remaining activity	62%
COc1cc(/C=C/C(=O)CC(=O)/C=C/c2ccc(O)c(OC)c2)ccc1O	enzyme activity, inhibitor	1 µM	activity vs control	95%
COc1cc(Cl)c(C(=O)N[C@@H](CN[C@H]2CC[C@@H](N)CC2)Cc2ccc(C#N)cc2)cc1-c1ccc(CN[C@H](C)c2ccc(C)cc2)o1	enzyme activity, inhibitor	1 µM	remaining activity	101%
CCC(=O)N[C@H]1CC[C@@H](C(=O)N(C)c2ccc(-c3nc4ccccc4o3)cc2)C1	cell-free assay, competition with immobilised ligand	1 µM	remaining binding	100%
FC(F)(F)Oc1cccc(-c2cnc3ccc(-c4ccncc4)nn23)c1	enzyme activity, inhibitor, radiometric	1 µM	activity vs control	89%
CN(c1ccnc(CNc2nc(Nc3ccc4c(c3)CC(=O)N4)ncc2C(F)(F)F)n1)S(C)(=O)=O	cell-free assay, competition with immobilised ligand	1 µM	remaining binding	72%
Cc1ccc(Nc2nccc(N(C)c3ccc4c(C)n(C)nc4c3)n2)cc1S(N)(=O)=O	enzyme activity, inhibitor	0.3 µM	inhibition	-6%
N#CC1(c2ccccn2)CCN(Cc2cc(C(=O)N3CCCC3)c(=O)n3ccccc23)CC1	cell-free assay, competition with immobilised ligand	1 µM	remaining binding	77%
O=C(Nc1cnn(-c2csc(C(=O)NC3COC3)c2)c1)Nc1c(F)cccc1Cl	enzyme activity, inhibitor	5 µM	remaining activity	94.7%
C[C@@H]1CN(c2cc(-c3nn(C)c4ccc(OC5(C)CC5)cc34)ncn2)C[C@H](C)O1	cell-free assay, competition with immobilised ligand	1 µM	remaining binding	94%
Nc1ncnc2occ(-c3ccc(NC(=O)Nc4cc(C(F)(F)F)ccc4F)cc3)c12	cell-free assay, inhibitor	20 µM	remaining signal	99%
CS(=O)(=O)c1cc(C2(NC(=O)c3cncc4c3cnn4-c3ccc(F)cc3)CC2)ccn1	cell-free assay, competition with immobilised ligand	1 µM	remaining binding	100%
Cc1cc(NC(=O)c2cccc3cc(-c4cccc5[nH]nc(N)c45)ccc23)ccc1F	enzyme activity, inhibitor	0.1 µM	activity vs control	97%
